Compound activity from PubChem.
The list is not random: actives were taken first. Their share in the collection is about 3.8%.
Beta cell apopt = beta cell apoptosis inhibition | INS-1E cytokine-induced death, ATP luminescence, 48 h; percent of positive-control rescue, neutral wells zero | protection from apoptosis, % (no concentration beside the values) | hit rate 0.8% among 300,000;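 active = Every replicate reaches about 75%, or at least half do and their mean reaches it too, limit read from the data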;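 note: 0% = cytokine-treated negative control wells and 100% = positive control rescue; higher means more ATP so stronger rescue from cytokine killing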
CSC inhib = cancer stem cell inhibition | cancer stem cell-like cells viability, luminescence | inhibition, % at 7.5 µM | hit rate 1.1% among 300,000; in the data active = inhibition above about 75%; tested in HMLE shEcad cells
MC4R antagonist = blocks human MC4R cAMP signaling | P32245 | MC4R-expressing cells, MTII-stimulated cAMP, LANCE TR-FRET | inhibition, % at 6.5 µM | hit rate 0.48% among 360,000 | AID 540295;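 active = inhibition above its plate's cutoff, the mean of tested wells on that plate plus 3 SD, cut at about 29% in these data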;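 note: 0% = Melanotan II alone and 100% = Melanotan II plus saturating MCL0020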
Target sequence (P32245 whole entry, looked up): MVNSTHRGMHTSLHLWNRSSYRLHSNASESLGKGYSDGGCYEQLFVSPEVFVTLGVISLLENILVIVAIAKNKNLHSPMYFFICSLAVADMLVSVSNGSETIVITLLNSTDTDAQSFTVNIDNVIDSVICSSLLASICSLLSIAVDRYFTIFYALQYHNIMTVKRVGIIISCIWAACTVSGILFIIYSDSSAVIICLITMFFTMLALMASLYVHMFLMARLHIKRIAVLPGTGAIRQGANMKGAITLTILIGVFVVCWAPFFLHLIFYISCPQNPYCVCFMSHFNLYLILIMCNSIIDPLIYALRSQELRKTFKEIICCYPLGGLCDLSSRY
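Assay system: human MC4R-expressing U2OS cells; reagent: Melanotan II stimulation of cells; dosing: 6.5 µM single dose; timing: compound 30 min, challenge 1 h, detection 1 h; signal: TR-FRET cAMP assay; replicates: one well per compound, no replicates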
TMEM16A act = mouse TMEM16A channel activation, primary screen | hit rate 0.3% among 340,000 | AID 623877 | HEK293 TMEM16A/YFP-H148Q/I152L, iodide quench fluorescence; hits give low values | Q8BHY3 | B-score at 10 µM;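 active = fluorescence-ratio B-score plate-corrected deviation score at least 3 library SD below zero, with starting fluorescence score within 5 deviations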;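 note: channel opened by trigger with iodide after compound preincubation; score built on the fluorescence ratio of max minus min over baseline; more negative score means more quench and so TMEM16A activation or potentiation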
MC4R barr agon = activates human MC4R beta-arrestin recruitment; U2OS MC4R beta-arrestin complementation, luminescence; percent of melanotan II response, DMSO zero; P32245; AID 540308; activation, % at 8.9 µM; hit rate 0.98% among 360,000;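 active = activation above a per-plate cutoff, the mean activation of sample wells on that plate plus 3 SD, cut at about 8% in these data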
ANO1 block = mouse TMEM16A channel inhibition, primary screen. HEK293 TMEM16A/YFP iodide influx fluorescence, ionomycin. normalized B-score (activity score, 25-100; higher = stronger inhibition) at 10 µM. hit rate 1.2% among 310,000;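 active = ratio plate-corrected score three or more library SD toward inhibition, starting fluorescence score within five deviations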;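 note: score derived from kinetic fluorescence span divided by baseline fluorescence per well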
Numbers without * were called inactive; i = inactive; · = not tested or not shown.

SMILES | Beta cell apopt | CSC inhib | MC4R antagonist | TMEM16A act | MC4R barr agon | ANO1 block
CCOc1ccc(N(CC(=O)NC2CCCCC2)C(=O)CCCC(=O)Nc2ccccn2)cc1 | 3.5 | · | -0.6 | i | -0.5 | i
O=S(=O)(CS(=O)(=O)c1ccccc1)c1ccccc1 | · | · | 3.8 | i | -0.6 | ·
O=C1OC(c2ccc(O)cc2)(c2ccccc2O)c2ccccc21 (stereo unspecified) | · | · | -3.8 | i | -0.9 | ·
COc1ccc(N2C(=O)CSC2c2ccc(F)c(F)c2)cc1 (stereo unspecified) | · | · | -8.1 | -8.5* | -2.7 | i
Cc1cccc(N2C(=S)N=C(Nc3c(C)cccc3C)C23CCOC(C)(C)C3)c1 (stereo unspecified) | 82.4* | -10.7 | -2.1 | i | -2.0 | i
O=C(O)c1ccc(S(=O)(=O)/N=C2\C=C(Nc3ccccc3F)C(=O)c3ccccc32)cc1 | 99.3* | 103.8* | -60.3 | i | -1.3 | i
Cc1ccccc1NC1=C/C(=N\S(=O)(=O)c2ccc(C(=O)O)cc2)c2ccccc2C1=O | 107.4* | · | -23.7 | i | -3.7 | i
OCc1ccc(O)c2ncccc12 | 106.6* | -3.5 | 6.9 | i | -2.8 | i
CC(=O)Nc1cccc(-c2ccnc3c2CC(C(=O)Nc2ccccc2)O3)c1 (stereo unspecified) | · | · | 0.6 | · | 0.1 | ·
O=C1CCCN1C(=O)CSc1nnnn1-c1cccc(F)c1 | 0.2 | -5.6 | 1.9 | i | -1.4 | ·
COc1cc(OC)cc(C(=O)OC/C(O)=C(\C#N)c2nc3ccccc3[nH]2)c1 | 101.1* | 37.1 | -2.7 | i | -0.4 | i
CCOc1ccc(CSc2nc(C)cc(COC)c2C#N)cc1OCC | 5.9 | -3.8 | -15.6 | i | 1.7 | i
Cc1ccc(CNCc2cc3c(C(C)(C)C)nn(-c4ccccc4)c3[nH]c2=O)cc1 | 3.3 | 15.2 | 12.7 | i | 8.9* | i
Cc1ccc2nc(NC(=O)/C=C/c3ccc4c(c3)OCO4)sc2c1 | 83.8* | 49.2 | 6.3 | i | 2.4 | i
Cc1ccc(N(C(=O)C(F)(F)F)C(C(=O)NC2CCCCC2)c2cccs2)cc1C (stereo unspecified) | · | · | 4.3 | i | -1.0 | i
C(=N\NC1=Nc2cccc3cccc1c23)/c1ccccn1 | · | · | -6.5 | i | -2.0 | ·
O=C(c1ccccc1)c1c[nH]c(C(=O)NNc2ccccc2)c1 | 12.3 | 96.7* | 4.5 | i | -1.0 | i
Cc1ccc2c(C)c(C(=O)Nc3c(C)n(C)n(-c4ccccc4)c3=O)oc2c1 | 1.9 | -3.1 | 1.1 | -18.9* | 1.3 | i
O=C(O)c1cccc(-n2cccc2/C=C2/NC(=O)N(c3cccc(Cl)c3)C2=O)c1 | -4.0 | -11.1 | 2.5 | i | -2.8 | i
CNC(C)C(=O)NC(C(=O)N1CCCC1C(=O)NNc1ccccc1)C(C)C (stereo unspecified) | 5.0 | 98.1* | 1.3 | i | -1.2 | ·
Cc1ccc(C(=O)N(C)CC(=O)Nc2ccc(N3CCOCC3)cc2)s1 | -1.1 | 2.1 | 4.7 | i | -4.1 | i
CCC(C)Sc1cccc(-c2nc3cnccn3c2NC2CCCCC2)c1 (stereo unspecified) | · | · | 4.5 | i | 2.9 | ·
COc1ccc2ccc(OCC(=O)NCC3CCCO3)cc2c1 (stereo unspecified) | · | · | 0.1 | i | -4.3 | ·
Cc1ccc(Cl)cc1NC(=S)N1CCCCCC1 | -7.3 | -7.5 | 2.1 | i | -0.9 | i
CCN(Cc1ccccc1)c1ccc(/C=N/N=C(N)N)cc1 | · | 102.5* | 6.0 | i | 4.4 | 100*
SMILES | Beta cell apopt | CSC inhib | MC4R antagonist | TMEM16A act | MC4R barr agon | ANO1 block
CC(=O)Oc1ccc(CC(C(=O)O)N2C(=O)c3ccccc3C2=O)cc1 (stereo unspecified) | -4.7 | -1.6 | 18.4 | i | 0.5 | i
Cc1ccc(NC(=S)Nc2cc(-c3ccccc3)[nH]n2)cc1Cl | 10.9 | 3.3 | 11.4 | i | 8.9* | i
CCOC(=O)C1=CN(CC)S(=O)(=O)NC1c1ccc(C(F)(F)F)cc1 (stereo unspecified) | · | · | 20.8 | i | 2.4 | ·
COc1ccccc1NC(=O)N(C)C[C@H]1Oc2ncc(C#CCN(C)C)cc2C(=O)N([C@H](C)CO)C[C@H]1C | · | · | 11.4 | · | -1.7 | ·
O=C(c1ccc(Cl)cc1)C(CN1CCCCC1)c1ccccc1 (stereo unspecified) | 91.3* | 94.9* | 22.1 | i | -1.1 | i
CCOC(=O)CN1CC23C=CC(O2)C(C(=O)NCCc2ccccc2)C3C1=O (stereo unspecified) | -8.5 | -11.7 | -1.0 | -10.6* | -1.8 | i
O=C(NNC(=O)C12CC3CC(CC(C3)C1)C2)c1ccccn1 | 91.0* | 17.1 | 5.4 | i | -3.4 | i
O=C(NC1CC1(c1ccccc1)c1ccccc1)c1ccccc1 (stereo unspecified) | · | · | 6.8 | -9.29* | -1.3 | ·
CCOC(=O)c1c(NC(=O)Nc2ccc(Cl)cc2)sc(C)c1C | -12.6 | -11.2 | 9.6 | i | 7.1 | i
CC(=O)Nc1ccc(S(=O)(=O)N(C)CC(=O)Nc2nc3ccccc3[nH]2)cc1 | · | · | 19.2 | i | -1.9 | ·
COc1ccccc1CNC(=S)Nc1ccc2nc(N3CCN(C)CC3)cc(C)c2c1 | -4.8 | 79.7* | 10.9 | i | -1.8 | i
CCN(CC)c1ccc(C(=O)NNC(=O)CNC(=O)c2ccco2)cc1 | · | · | -3.8 | i | -2.0 | ·
CCOC(=O)CSc1nc(N)c(C#N)c(-c2ccc(OCC)cc2)c1C#N | -4.3 | -7.9 | 23.2 | i | 9.4* | i
CCOC(=O)C1(C)CCN1C(=O)c1cccc2ccccc12 (stereo unspecified) | · | · | 1.6 | · | -1.1 | ·
O=C(COC(=O)c1ccc(Cl)c([N+](=O)[O-])c1)NC1CCCC1 | -7.4 | -10.3 | 25.1 | i | -1.7 | i
COc1ccc(-c2cc(C(=O)Nc3ccc4c(c3)OCO4)no2)cc1OC | 4.9 | 16.9 | 13.8 | i | 5.6 | i
COc1ccc(C2OCC(C)([N+](=O)[O-])CO2)cc1 (stereo unspecified) | · | · | -0.1 | i | -1.2 | ·
COC(=O)Nc1nc(-c2cc(Cl)ccc2Cl)cs1 | · | · | 6.0 | i | 10.3* | i
CCC(=O)NC(c1cccs1)c1cc([N+](=O)[O-])c2cccnc2c1OC (stereo unspecified) | · | · | -5.1 | · | 0.4 | ·
c1ccc(Nc2nc(-c3ccccc3)nc3ccccc23)cc1 | 14.6 | 48.9 | 0.5 | i | 0.7 | i
O=[N+]([O-])c1ccc(/C=N/NC(=S)Nc2ccc(Cl)cc2Cl)s1 | 25.4 | 123.7* | -7.9 | i | -4.3 | i
CCOC(=O)c1c(NC(=O)CSc2nnc(-c3c[nH]c4ccccc34)n2C)sc2c1CCCC2 | 16.8 | 11.6 | 1.2 | -21.5* | 1.9 | i
Cc1ccc(NC(=O)CSc2nc3c([nH]c4ccccc43)c(=O)n2C)cc1 | 55.1 | 15.0 | -9.3 | i | 15.8* | i
COc1ccc(-c2c(C#N)c(SCC(=O)c3cc4ccccc4oc3=O)nc(C)c2C(=O)Nc2ccccc2)cc1 | 4.5 | 104.9* | -2.6 | i | -3.0 | i
